Measurements as given in article PMC8717589 (ACS Omega, 2021).
Where two headings read alike, the source gives them in different places.

Tests used:
DH82 cells = test: Cytotoxicity assay; format: cell-based, canine; settings: IC50 on L. infantum MHOM/TN/80/IPT1; CC50 72 h
In short: (§1)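 THP-1 (RPMI-1640, 10% FBS; 5 × 10^6 cells/mL) were PMA-differentiated (20 ng/mL, 48 h). DH82 (EMEM, 15% FBS; 2 × 10^5/well) were attached overnight. Both were exposed 72 h at 37 °C to 2, 10, 20, 80 and 200 μM, with DMSO control, in duplicate. Read-out was MTS/PMS A492, with % inhibition at 200 μM.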

Cytotoxicity assay [1] = format: cell-based, canine; settings: dog, DH82 cells
In short: as §1

[2] = system: L. infantum MHOM/TN/80/IPT1 promastigotes; test: L. infantum promastigotes viability assay; format: cell-based, Leishmania infantum; settings: 72 h; for inhibition at 20 µM: read-out: Percentage of inhibition at 20 μM, L. infantum MHOM/TN/80/IPT1
In short: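 Late log/stationary promastigotes were seeded in RPMI-PY at 2.5 × 10^6/mL. They were treated 72 h at 26 °C with 1:2 or 2:3 dilutions from 20 to 0.31 μM, with DMSO vehicle control, in duplicate. MTS/PMS was added at 26 °C until formazan formed, then A492 was read. Growth inhibition is relative to DMSO. IC50 from a normalized-response nonlinear fit with unconstrained Hill slope. Mean and 95% CI, ≥3 independent experiments.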

THP-1 cells = test: Cytotoxicity assay; format: cell-based, human; settings: for THP-1 selectivity index (CC50/IC50): IC50 on L. infantum MHOM/TN/80/IPT1, CC50 72 h
In short: as §1

Cytotoxicity assay [3] = format: cell-based, human; settings: human, PMA-differentiated THP-1 cells (macrophage-like)
In short: as §1

[4] = Leishmania infantum, read-out: L. infantum MHOM/TN/80/IPT1 IC50 (95% CI), promastigotes, 72 h, MTS

CCCCCCCCCCCCCCCCOP(=O)([O-])OCC[N+](C)(C)C [Milt, miltefosine, reference compound]
DH82 selectivity index (CC50/IC50) (DH82 cells): 33.6
CC50 at 72 h (Cytotoxicity assay [1]): 95.9 µM
IC50 [2, 4]: 2.9 µM
THP-1 selectivity index (CC50/IC50) (THP-1 cells): 9.8
CC50 at 72 h (Cytotoxicity assay [3]): 27.8 µM

N=C(N)c1ccc(OCCCCCOc2ccc(C(=N)N)cc2)cc1 [Pent, pentamidine, reference compound]
CC50 at 72 h (Cytotoxicity assay [1]): 10.6 µM
IC50 [2, 4]: 2.6 µM
CC50 at 72 h (Cytotoxicity assay [3]): 103 µM

COC(=O)c1c(C)ncn1CC(c1cn(C)c2ccccc12)c1cn(C)c2ccccc12 [2e]
DH82 selectivity index (CC50/IC50) (DH82 cells): 5.0
CC50 at 72 h (Cytotoxicity assay [1]): 24.3 µM
IC50 [2, 4]: 4.9 µM
THP-1 selectivity index (CC50/IC50) (THP-1 cells): 11.3
CC50 at 72 h (Cytotoxicity assay [3]): 55.4 µM

C[C@@H]1[C@H](O)[C@@H](C)/C=C/C=C/C=C/C=C/C=C/C=C/C=C/[C@H](O[C@@H]2O[C@H](C)[C@@H](O)[C@H](N)[C@@H]2O)C[C@@H]2O[C@](O)(C[C@@H](O)C[C@@H](O)[C@H](O)CC[C@@H](O)C[C@@H](O)CC(=O)O[C@H]1C)C[C@H](O)[C@H]2C(=O)O [Amph B, amphotericin B, reference compound]
DH82 selectivity index (CC50/IC50) (DH82 cells): >3333
CC50 at 72 h (Cytotoxicity assay [1]): > 200 µM
IC50 [2, 4]: 0.064 µM
THP-1 selectivity index (CC50/IC50) (THP-1 cells): 45.8
CC50 at 72 h (Cytotoxicity assay [3]): 2.8 µM

Cc1cn(CC(c2c[nH]c3ccccc23)c2c[nH]c3ccccc23)nn1 [3a]
IC50 [2, 4]: > 20 µM
inhibition at 20 µM ([2]; Leishmania infantum): 22%

c1ccc2c(Cc3c[nH]c4ccccc34)c[nH]c2c1 [DIM, 3,3′-diindolylmethane, reference compound]
IC50 [2, 4]: > 20 µM
inhibition at 20 µM ([2]; Leishmania infantum): 10%

Cc1cn(CC(c2cn(C)c3ccccc23)c2cn(C)c3ccccc23)nn1 [3b]
DH82 selectivity index (CC50/IC50) (DH82 cells): 3.9
CC50 at 72 h (Cytotoxicity assay [1]): 31.9 µM
IC50 [2, 4]: < 8 µM
IC50 ([2]; read-out: L. infantum MHOM/TN/80/IPT1 IC50 (95% CI), promastigotes, MTS): 8.1 µM
inhibition at 200 µM (THP-1 cells; Homo sapiens, THP-1, 72 h, read-out: Percentage of inhibition at 200 μM, THP-1): 33%
THP-1 selectivity index (CC50/IC50) (THP-1 cells): >25
CC50 at 72 h (Cytotoxicity assay [3]): > 200 µM

COC(=O)c1c(C)ncn1CC(c1c[nH]c2cc(Br)ccc12)c1c[nH]c2cc(Br)ccc12 [2d]
DH82 selectivity index (CC50/IC50) (DH82 cells): 2.2
CC50 at 72 h (Cytotoxicity assay [1]): 18.9 µM
IC50 [2, 4]: 8.5 µM
THP-1 selectivity index (CC50/IC50) (THP-1 cells): 1.8
CC50 at 72 h (Cytotoxicity assay [3]): 15.4 µM

CCc1ncn(CC(c2c[nH]c3ccc(C)cc23)c2c[nH]c3ccc(C)cc23)c1C(=O)OC [2c]
DH82 selectivity index (CC50/IC50) (DH82 cells): 2.3
CC50 at 72 h (Cytotoxicity assay [1]): 23.5 µM
IC50 [2, 4]: 10 µM
THP-1 selectivity index (CC50/IC50) (THP-1 cells): 3.8
CC50 at 72 h (Cytotoxicity assay [3]): 38.6 µM

COC(=O)c1c(C)ncn1CC(c1c[nH]c2ccccc12)c1c[nH]c2ccccc12 [2a]
DH82 selectivity index (CC50/IC50) (DH82 cells): 3.5
CC50 at 72 h (Cytotoxicity assay [1]): 35.3 µM
IC50 [2, 4]: 10 µM
THP-1 selectivity index (CC50/IC50) (THP-1 cells): 3.8
CC50 at 72 h (Cytotoxicity assay [3]): 37.9 µM

COC(=O)c1c(C)ncn1CC(c1c[nH]c2ccc(C)cc12)c1c[nH]c2ccc(C)cc12 [2b]
DH82 selectivity index (CC50/IC50) (DH82 cells): 3.2
CC50 at 72 h (Cytotoxicity assay [1]): 24.8 µM
IC50 [2, 4]: 7.7 µM
THP-1 selectivity index (CC50/IC50) (THP-1 cells): 3.5
CC50 at 72 h (Cytotoxicity assay [3]): 26.9 µM

CCOC(=O)c1cn(CC(c2cn(C)c3ccc(C)cc23)c2cn(C)c3ccc(C)cc23)c(C)c1C(=O)OC [1c]
IC50 [2, 4]: > 20 µM
inhibition at 20 µM ([2]; Leishmania infantum): 43%

CCOC(=O)c1c(C)ncn1CC(c1cn(C)c2ccc([N+](=O)[O-])cc12)c1cn(C)c2ccc([N+](=O)[O-])cc12 [2f]
DH82 selectivity index (CC50/IC50) (DH82 cells): >41
CC50 at 72 h (Cytotoxicity assay [1]): > 200 µM
IC50 [2, 4]: 4.9 µM
THP-1 selectivity index (CC50/IC50) (THP-1 cells): 7.2
CC50 at 72 h (Cytotoxicity assay [3]): 35.1 µM

CCOC(=O)c1c(C(=O)OC)cn(CC(c2cn(C)c3cc(Br)ccc23)c2cn(C)c3cc(Br)ccc23)c1C [1d]
IC50 [2, 4]: > 20 µM
inhibition at 20 µM ([2]; Leishmania infantum): 11%
